Experimental data reported in ChEMBL document CHEMBL4014347, “Targeting Mycolic Acid Transport by Indole-2-carboxamides for the Treatment of Mycobacterium abscessus Infections” (J Med Chem, 2017).
≈ marks a conversion by molar mass, not a printed value.

What was measured:
Type in all cases: functional
[1] = system: Mycobacteroides abscessus; assay: Antibacterial activity against CF patient derived Mycobacterium abscessus subsp. abscessus isolate 2524 rough variant after 3 to 5 days by two fold serial dilution method
How it was run: (§1)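 Broth microdilution in cation-adjusted Mueller−Hinton broth per CLSI; inoculum 5 × 10^6 CFU/mL of exponential-phase bacteria; two-fold serial dilutions, solvent-only wells as control; 30 °C for 3−5 days; MIC read visually and confirmed by absorbance at 560 nm; triplicate on three independent occasions.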

[2] = system: Mycobacteroides abscessus; assay: Antibacterial activity against CF patient derived Mycobacterium abscessus subsp. abscessus isolate 2648 rough variant after 3 to 5 days by two fold serial dilution method; how it was run: as §1
[3] = system: Mycobacteroides abscessus; assay: Antibacterial activity against non CF patient derived Mycobacterium abscessus subsp. abscessus isolate 3022 rough variant after 3 to 5 days by two fold serial dilution method; how it was run: as §1
[4] = system: Mycobacteroides abscessus; assay: Antibacterial activity against CF patient derived Mycobacterium abscessus subsp. abscessus rough variant after 3 to 5 days by two fold serial dilution method; how it was run: as §1
[5] = system: Mycobacteroides abscessus; assay: Antibacterial activity against non CF patient derived Mycobacterium abscessus subsp. abscessus isolate CIP104536 smooth variant after 3 to 5 days by two fold serial dilution method; how it was run: as §1
[6] = system: Mycobacteroides abscessus; assay: Antibacterial activity against non CF patient derived Mycobacterium abscessus subsp. abscessus isolate CIP104536 rough variant after 3 to 5 days by two fold serial dilution method; how it was run: as §1
[7] = system: Mycobacteroides abscessus; assay: Antibacterial activity against CF patient derived Mycobacterium abscessus subsp. abscessus isolate 3321 smooth variant after 3 to 5 days by two fold serial dilution method; how it was run: as §1
[8] = system: Mycobacteroides abscessus; assay: Antibacterial activity against CF patient derived Mycobacterium abscessus subsp. abscessus isolate 1298 smooth variant after 3 to 5 days by two fold serial dilution method; how it was run: as §1
[9] = system: Mycobacteroides abscessus; assay: Antibacterial activity against non CF patient derived Mycobacterium abscessus subsp. abscessus isolate 2587 smooth variant after 3 to 5 days by two fold serial dilution method; how it was run: as §1
[10] = system: Mycobacteroides abscessus; assay: Antibacterial activity against CF patient derived Mycobacterium abscessus subsp. abscessus isolate 2069 smooth variant after 3 to 5 days by two fold serial dilution method; how it was run: as §1
[11] = system: Mycobacteroides abscessus; assay: Antibacterial activity against CF patient derived Mycobacterium abscessus subsp. abscessus smooth variant after 3 to 5 days by two fold serial dilution method; how it was run: as §1
[12] = system: Mycobacteroides abscessus; assay: Antibacterial activity against CF patient derived Mycobacterium abscessus subsp. massiliense isolate 210 rough variant after 3 to 5 days by two fold serial dilution method; how it was run: as §1
[13] = system: Mycobacteroides abscessus; assay: Antibacterial activity against Addison's disease patient derived Mycobacterium abscessus subsp. massiliense isolate CIP108297 rough variant after 3 to 5 days by two fold serial dilution method; how it was run: as §1
[14] = system: Mycobacteroides abscessus; assay: Antibacterial activity against Addison's disease patient derived Mycobacterium abscessus subsp. massiliense isolate CIP108297 smooth variant after 3 to 5 days by two fold serial dilution method; how it was run: as §1
[15] = system: Mycobacteroides abscessus; assay: Antibacterial activity against CF patient derived Mycobacterium abscessus subsp. massiliense isolate 111 smooth variant after 3 to 5 days by two fold serial dilution method; how it was run: as §1
[16] = system: Mycobacteroides abscessus; assay: Antibacterial activity against CF patient derived Mycobacterium abscessus subsp. massiliense isolate 212 smooth variant after 3 to 5 days by two fold serial dilution method; how it was run: as §1
[17] = system: Mycobacteroides abscessus; assay: Antibacterial activity against CF patient derived Mycobacterium abscessus subsp. massiliense isolate 185 smooth variant after 3 to 5 days by two fold serial dilution method; how it was run: as §1
[18] = system: Mycobacteroides abscessus; assay: Antibacterial activity against CF patient derived Mycobacterium abscessus subsp. massiliense isolate 140 smooth variant after 3 to 5 days by two fold serial dilution method; how it was run: as §1
[19] = system: Mycobacteroides abscessus; assay: Antibacterial activity against CF patient derived Mycobacterium abscessus subsp. massiliense isolate 100 smooth variant after 3 to 5 days by two fold serial dilution method; how it was run: as §1
[20] = system: Mycobacteroides abscessus; assay: Antibacterial activity against CF patient derived Mycobacterium abscessus subsp. massiliense isolate 107 smooth variant after 3 to 5 days by two fold serial dilution method; how it was run: as §1
[21] = system: Mycobacteroides abscessus; assay: Antibacterial activity against CF patient derived Mycobacterium abscessus subsp. massiliense isolate 122 smooth variant after 3 to 5 days by two fold serial dilution method; how it was run: as §1
[22] = system: Mycobacteroides abscessus; assay: Antibacterial activity against CF patient derived Mycobacterium abscessus subsp. massiliense isolate 120 smooth variant after 3 to 5 days by two fold serial dilution method; how it was run: as §1
[23] = Antibacterial activity against non CF patient derived Mycobacterium abscessus subsp. bolletii isolate 19 rough variant after 3 to 5 days by two fold serial dilution method; conditions: Mycobacteroides abscessus; how it was run: as §1
[24] = Antibacterial activity against CF patient derived Mycobacterium abscessus subsp. bolletii isolate 108 rough variant after 3 to 5 days by two fold serial dilution method; conditions: Mycobacteroides abscessus; how it was run: as §1
[25] = Antibacterial activity against non CF patient derived Mycobacterium abscessus subsp. bolletii isolate 17 smooth variant after 3 to 5 days by two fold serial dilution method; conditions: Mycobacteroides abscessus; how it was run: as §1
[26] = Antibacterial activity against CF patient derived Mycobacterium abscessus subsp. bolletii isolate 97 smooth variant after 3 to 5 days by two fold serial dilution method; conditions: Mycobacteroides abscessus; how it was run: as §1
[27] = Antibacterial activity against CF patient derived Mycobacterium abscessus subsp. bolletii isolate 114 smooth variant after 3 to 5 days by two fold serial dilution method; conditions: Mycobacteroides abscessus; how it was run: as §1
[28] = Antibacterial activity against CF patient derived Mycobacterium abscessus subsp. bolletii isolate 116 smooth variant after 3 to 5 days by two fold serial dilution method; conditions: Mycobacteroides abscessus; how it was run: as §1
[29] = Antibacterial activity against CF patient derived Mycobacterium abscessus subsp. bolletii isolate 112 rough variant after 3 to 5 days by two fold serial dilution method; conditions: Mycobacteroides abscessus; how it was run: as §1
[30] = Antibacterial activity against Mycobacterium abscessus subsp. bolletii isolate CIP108541 smooth variant after 3 to 5 days by two fold serial dilution method; conditions: Mycobacteroides abscessus; how it was run: as §1
[31] = system: Mycobacteroides abscessus; assay: Antibacterial activity against Mycobacterium abscessus CIP_OK4-10 harboring MAB_4508 g925c/A309P mutant after 3 to 5 days by two fold serial dilution method; how it was run: as §1
[32] = system: Mycobacteroides abscessus; assay: Antibacterial activity against Mycobacterium abscessus CIP_PIPD1 harboring MAB_4508 g925c/A309P mutant after 3 to 5 days by two fold serial dilution method; how it was run: as §1

Work on NCC[C@H](O)C(=O)N[C@@H]1C[C@H](N)[C@@H](O[C@H]2O[C@H](CN)[C@@H](O)[C@H](O)[C@H]2O)[C@H](O)[C@H]1O[C@H]1O[C@H](CO)[C@@H](O)[C@H](N)[C@H]1O [AMIKACIN] yielded an MIC [1] of 25 µg/mL (≈ 42.7 µM), an MIC [2] of 12.5 µg/mL (≈ 21.3 µM) and an MIC [3] of 12.5 µg/mL (≈ 21.3 µM). The MIC [4] was 12.5 µg/mL (≈ 21.3 µM), the MIC [5] was 25 µg/mL (≈ 42.7 µM) and the MIC [6] was 12.5 µg/mL (≈ 21.3 µM). For the same molecule, the MIC [7] was 25 µg/mL (≈ 42.7 µM), the MIC [8] was 12.5 µg/mL (≈ 21.3 µM) and the MIC [9] was 25 µg/mL (≈ 42.7 µM). The MIC [10] was 25 µg/mL (≈ 42.7 µM), the MIC [11] was 12.5 µg/mL (≈ 21.3 µM) and the MIC [12] was 12.5 µg/mL (≈ 21.3 µM). The MIC [13] was 12.5 µg/mL (≈ 21.3 µM), the MIC [14] was 25 µg/mL (≈ 42.7 µM) and the MIC [15] was 25 µg/mL (≈ 42.7 µM). It also gave an MIC [16] of 25 µg/mL (≈ 42.7 µM), an MIC [17] of 25 µg/mL (≈ 42.7 µM) and an MIC [18] of 25 µg/mL (≈ 42.7 µM). For the same molecule, the MIC [19] was > 100 µg/mL, the MIC [20] was 12.5 µg/mL (≈ 21.3 µM) and the MIC [21] was 12.5 µg/mL (≈ 21.3 µM). It also gave an MIC [22] of 12.5 µg/mL (≈ 21.3 µM), an MIC [23] of 50 µg/mL (≈ 85.4 µM) and an MIC [24] of 12.8 µg/mL (≈ 21.9 µM). It also gave an MIC [25] of 12.5 µg/mL (≈ 21.3 µM), an MIC [26] of 12.5 µg/mL (≈ 21.3 µM) and an MIC [27] of 12.5 µg/mL (≈ 21.3 µM). The MIC [28] was 12.5 µg/mL (≈ 21.3 µM), the MIC [29] was > 100 µg/mL and the MIC [30] was 25 µg/mL (≈ 42.7 µM).
Cc1ccccc1CN1CCC(O)(c2ccc(Cl)c(C(F)(F)F)c2)CC1 showed an MIC [5] of 0.125 µg/mL (≈ 0.326 µM), an MIC [31] of 8 µg/mL (≈ 20.8 µM) and an MIC [32] of 8 µg/mL (≈ 20.8 µM).
